From ChEMBL document CHEMBL5058577, “EUbOPEN Chemogenomics Library 2 (Multiplex)” (2022)

Tested on: U2OS
Assay: Multiplex assay against U2OS
Assay type: toxicity, cell-based
Details: human
Outline: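 On a CQ1 microscope at 37°C and 5% CO2, live cells were imaged after compound addition. They had been stained at seeding with Hoechst33342, BioTracker Green Microtubule Cytoskeleton Dye, MitoTracker Red and Annexin V Alexa Fluor 680. CellPathfinder machine-learning gating assigned cells to Hoechst high-intensity objects or normal cells, normal cells to healthy, pyknosed or fragmented nuclei, and pyknosed cells to mitotic or apoptotic. Tubulin, mitochondrial-mass and membrane-permeability phenotypes are per cents of healthy-nucleus cells.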

[1] = 12 h, 1 µM, compound concentration 1 uM, replicate 1
[2] = 12 h, 1 µM, compound concentration 1 uM, replicate 2
[3] = 12 h, 10 µM, compound concentration 10 uM, replicate 1
[4] = 12 h, 10 µM, compound concentration 10 uM, replicate 2
[5] = 24 h, 1 µM, compound concentration 1 uM, replicate 1
[6] = 24 h, 1 µM, compound concentration 1 uM, replicate 2
[7] = 24 h, 10 µM, compound concentration 10 uM, replicate 1
[8] = 24 h, 10 µM, compound concentration 10 uM, replicate 2
[9] = 48 h, 1 µM, compound concentration 1 uM, replicate 1
[10] = 48 h, 1 µM, compound concentration 1 uM, replicate 2
[11] = 48 h, 10 µM, compound concentration 10 uM, replicate 1
[12] = 48 h, 10 µM, compound concentration 10 uM, replicate 2

With COc1ccc2c(c1OCc1ccccc1)C[C@@H](C(=O)O)N(C(=O)C(c1ccccc1)c1ccccc1)C2 [OLODANRIGAN] the “Population Apoptotic (%)” value [1] was 82%, the “Population Fragmented Nuclei (%)” value [1] was 31% and the “Population Healthy Nuclei (%)” value [1] was 59%. For the same molecule, the “Population Hoechst High Intensity Objects (%)” value [1] was 2%, the “Population Membrane Permeable-Phenotype (%)” value [1] was 4% and the “Population Mitochondria Different-Phenotype (%)” value [1] was 0%. For the same molecule, the “Population Mitotic Cells (%)” value [1] was 17%, the “Population Normal (%)” value [1] was 97% and the “Population Pyknosed Nuclei (%)” value [1] was 8%. The “Population Tubulin-Different-Phenotype (%)” value [1] was 1%, the “Total Cell Count” value [1] was 286 and the “Population Apoptotic (%)” value [2] was 66%. The “Population Fragmented Nuclei (%)” value [2] was 18%, the “Population Healthy Nuclei (%)” value [2] was 75% and the “Population Hoechst High Intensity Objects (%)” value [2] was 3%. For the same molecule, the “Population Membrane Permeable-Phenotype (%)” value [2] was 6%, the “Population Mitochondria Different-Phenotype (%)” value [2] was 4% and the “Population Mitotic Cells (%)” value [2] was 33%. For the same molecule, the “Population Normal (%)” value [2] was 96%, the “Population Pyknosed Nuclei (%)” value [2] was 5% and the “Population Tubulin-Different-Phenotype (%)” value [2] was 2%. The “Total Cell Count” value [2] was 112, the “Population Apoptotic (%)” value [3] was 78% and the “Population Fragmented Nuclei (%)” value [3] was 30%. The “Population Healthy Nuclei (%)” value [3] was 64%, the “Population Hoechst High Intensity Objects (%)” value [3] was 1% and the “Population Membrane Permeable-Phenotype (%)” value [3] was 6%. The “Population Mitochondria Different-Phenotype (%)” value [3] was 1%, the “Population Mitotic Cells (%)” value [3] was 21% and the “Population Normal (%)” value [3] was 98%. For the same molecule, the “Population Pyknosed Nuclei (%)” value [3] was 5%, the “Population Tubulin-Different-Phenotype (%)” value [3] was 2% and the “Total Cell Count” value [3] was 273. For the same molecule, the “Population Apoptotic (%)” value [4] was 81%, the “Population Fragmented Nuclei (%)” value [4] was 26% and the “Population Healthy Nuclei (%)” value [4] was 63%. For the same molecule, the “Population Hoechst High Intensity Objects (%)” value [4] was 0%, the “Population Membrane Permeable-Phenotype (%)” value [4] was 2% and the “Population Mitotic Cells (%)” value [4] was 18%. The “Population Normal (%)” value [4] was 99%, the “Population Pyknosed Nuclei (%)” value [4] was 10% and the “Total Cell Count” value [4] was 110. For the same molecule, the “Population Apoptotic (%)” value [5] was 87%, the “Population Fragmented Nuclei (%)” value [5] was 25% and the “Population Healthy Nuclei (%)” value [5] was 64%. For the same molecule, the “Population Hoechst High Intensity Objects (%)” value [5] was 0%, the “Population Membrane Permeable-Phenotype (%)” value [5] was 2% and the “Population Mitochondria Different-Phenotype (%)” value [5] was 0%. For the same molecule, the “Population Mitotic Cells (%)” value [5] was 12%, the “Population Normal (%)” value [5] was 99% and the “Population Pyknosed Nuclei (%)” value [5] was 10%. The “Population Tubulin-Different-Phenotype (%)” value [5] was 2%, the “Total Cell Count” value [5] was 311 and the “Population Apoptotic (%)” value [6] was 55%. The “Population Fragmented Nuclei (%)” value [6] was 18%, the “Population Healthy Nuclei (%)” value [6] was 74% and the “Population Hoechst High Intensity Objects (%)” value [6] was 2%. For the same molecule, the “Population Membrane Permeable-Phenotype (%)” value [6] was 9%, the “Population Mitochondria Different-Phenotype (%)” value [6] was 6% and the “Population Mitotic Cells (%)” value [6] was 44%. For the same molecule, the “Population Normal (%)” value [6] was 97%, the “Population Pyknosed Nuclei (%)” value [6] was 6% and the “Population Tubulin-Different-Phenotype (%)” value [6] was 5%. The “Total Cell Count” value [6] was 143, the “Population Apoptotic (%)” value [7] was 83% and the “Population Fragmented Nuclei (%)” value [7] was 27%. The “Population Healthy Nuclei (%)” value [7] was 66%, the “Population Hoechst High Intensity Objects (%)” value [7] was 1% and the “Population Membrane Permeable-Phenotype (%)” value [7] was 4%. The “Population Mitochondria Different-Phenotype (%)” value [7] was 0%, the “Population Mitotic Cells (%)” value [7] was 16% and the “Population Normal (%)” value [7] was 98%. The “Population Pyknosed Nuclei (%)” value [7] was 5%, the “Population Tubulin-Different-Phenotype (%)” value [7] was 1% and the “Total Cell Count” value [7] was 318. The “Population Apoptotic (%)” value [8] was 50%, the “Population Fragmented Nuclei (%)” value [8] was 22% and the “Population Healthy Nuclei (%)” value [8] was 72%. The “Population Hoechst High Intensity Objects (%)” value [8] was 0%, the “Population Mitochondria Different-Phenotype (%)” value [8] was 1% and the “Population Mitotic Cells (%)” value [8] was 50%. The “Population Normal (%)” value [8] was 100%, the “Population Pyknosed Nuclei (%)” value [8] was 4% and the “Population Tubulin-Different-Phenotype (%)” value [8] was 2%. For the same molecule, the “Total Cell Count” value [8] was 123, the “Population Apoptotic (%)” value [9] was 91% and the “Population Fragmented Nuclei (%)” value [9] was 22%. The “Population Healthy Nuclei (%)” value [9] was 70%, the “Population Hoechst High Intensity Objects (%)” value [9] was 3% and the “Population Membrane Permeable-Phenotype (%)” value [9] was 4%. The “Population Mitochondria Different-Phenotype (%)” value [9] was 1%, the “Population Mitotic Cells (%)” value [9] was 8% and the “Population Normal (%)” value [9] was 96%. The “Population Pyknosed Nuclei (%)” value [9] was 7%, the “Population Tubulin-Different-Phenotype (%)” value [9] was 2% and the “Total Cell Count” value [9] was 483. For the same molecule, the “Population Apoptotic (%)” value [10] was 78%, the “Population Fragmented Nuclei (%)” value [10] was 14% and the “Population Healthy Nuclei (%)” value [10] was 77%. For the same molecule, the “Population Hoechst High Intensity Objects (%)” value [10] was 4%, the “Population Membrane Permeable-Phenotype (%)” value [10] was 3% and the “Population Mitochondria Different-Phenotype (%)” value [10] was 3%. The “Population Mitotic Cells (%)” value [10] was 21%, the “Population Normal (%)” value [10] was 95% and the “Total Cell Count” value [10] was 184. The “Population Apoptotic (%)” value [11] was 88%, the “Population Fragmented Nuclei (%)” value [11] was 20% and the “Population Healthy Nuclei (%)” value [11] was 71%. The “Population Hoechst High Intensity Objects (%)” value [11] was 1%, the “Population Membrane Permeable-Phenotype (%)” value [11] was 5% and the “Population Mitochondria Different-Phenotype (%)” value [11] was 1%. The “Population Mitotic Cells (%)” value [11] was 11%, the “Population Normal (%)” value [11] was 98% and the “Population Pyknosed Nuclei (%)” value [11] was 8%. For the same molecule, the “Population Tubulin-Different-Phenotype (%)” value [11] was 3%, the “Total Cell Count” value [11] was 451 and the “Population Apoptotic (%)” value [12] was 85%. For the same molecule, the “Population Fragmented Nuclei (%)” value [12] was 18%, the “Population Healthy Nuclei (%)” value [12] was 77% and the “Population Membrane Permeable-Phenotype (%)” value [12] was 7%. For the same molecule, the “Population Mitochondria Different-Phenotype (%)” value [12] was 6%, the “Population Mitotic Cells (%)” value [12] was 14% and the “Population Pyknosed Nuclei (%)” value [12] was 4%. For the same molecule, the “Population Tubulin-Different-Phenotype (%)” value [12] was 5% and the “Total Cell Count” value [12] was 163.
